Measured values: ChEMBL document CHEMBL1158357, “Synthesis of [1,2,4]triazolo[1,5-a]pyridines of potential PGE2 inhibitory properties” (2009)

Key:
Rattus norvegicus [1] = test: Antiinflammatory activity in Wistar albino rat assessed as inhibition of carrageenan-induced paw edema volume at 50 mg/kg, ip administered 1 hr prior to carrageenan challenge measured after 1 hr; parameters: scale not given: the % may be the effect or the level left; details: route intraperitoneal
Rattus norvegicus [2] = test: Antiinflammatory activity against carrageenan-induced inflammation in albino rat air pouch model assessed as PGE2 level at 10 mg/kg, po administered […] before carrageenan challenge measured after 6 hrs; type: functional
Summary of the method: (§1)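 Male albino rats (200–250 g), 6 per group. A dorsal air pouch was made with 20 ml air s.c. on day 1, 10 ml two days later and 10 ml on day 5. Next day, rats were dosed orally in saline with a few drops of Tween 80 (controls: sterile saline), then given 2 ml 1% carrageenan in saline into the pouch. Exudate was aspirated 6 h later under ether, stored at -20 °C, and PGE2 measured by ELISA kit.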

Rattus norvegicus [3] = test: Antiinflammatory activity in Wistar albino rat assessed as inhibition of carrageenan-induced paw edema volume at 50 mg/kg, ip administered 1 hr prior to carrageenan challenge measured after 4 hrs; details: route intraperitoneal
Rattus norvegicus [4] = test: Antiinflammatory activity in Wistar albino rat assessed as inhibition of carrageenan-induced paw edema volume at 50 mg/kg, ip administered 1 hr prior to carrageenan challenge measured after 3 hrs; parameters: scale not given: the % may be the effect or the level left; details: route intraperitoneal
Rattus norvegicus [5] = test: Antiinflammatory activity in Wistar albino rat assessed as inhibition of carrageenan-induced paw edema volume at 50 mg/kg, ip administered 1 hr prior to carrageenan challenge measured after 2 hrs; parameters: scale not given: the % may be the effect or the level left; details: route intraperitoneal
Rattus norvegicus [6] = test: Antiinflammatory activity in Wistar albino rat assessed as inhibition of carrageenan-induced paw edema volume at 50 mg/kg, po administered 1 hr prior to carrageenan challenge measured after 1 hr; type: functional
Rattus norvegicus [7] = test: Antiinflammatory activity in Wistar albino rat assessed as inhibition of carrageenan-induced paw edema volume at 50 mg/kg, po administered 1 hr prior to carrageenan challenge measured after 2 hrs; type: functional
Rattus norvegicus [8] = test: Antiinflammatory activity in Wistar albino rat assessed as inhibition of carrageenan-induced paw edema volume at 50 mg/kg, po administered 1 hr prior to carrageenan challenge measured after 4 hrs; parameters: scale not given: the % may be the effect or the level left
Rattus norvegicus [9] = test: Antiinflammatory activity in Wistar albino rat assessed as inhibition of carrageenan-induced paw edema volume at 50 mg/kg, po administered 1 hr prior to carrageenan challenge measured after 3 hrs; type: functional
Rattus norvegicus [10] = test: Antiinflammatory activity in Wistar albino rat assessed as inhibition of carrageenan-induced paw edema volume at 50 mg/kg, po administered 1 hr prior to carrageenan challenge measured after 4 hrs relative to indomethacin; type: functional; parameters: scale not given: the % may be the effect or the level left
Rattus norvegicus [11] = test: Antiinflammatory activity against carrageenan-induced inflammation in albino rat air pouch model assessed as PGE2 level at 50 mg/kg, po administered […] before carrageenan challenge measured after 6 hrs; type: functional
Summary of the method: as §1

| SMILES | Activity (Rattus norvegicus [1]) | Activity (Rattus norvegicus [2]) | Activity (Rattus norvegicus [3]) | Activity (Rattus norvegicus [4]) | Activity (Rattus norvegicus [5]) | Activity (Rattus norvegicus [6]) | Activity (Rattus norvegicus [7]) | Activity (Rattus norvegicus [8]) | Activity (Rattus norvegicus [9]) | Activity (Rattus norvegicus [10]) | Activity (Rattus norvegicus [11]) |
| --- | --- | --- | --- | --- | --- | --- | --- | --- | --- | --- | --- |
| COc1ccc2c(c1)c(CC(=O)O)c(C)n2C(=O)c1ccc(Cl)cc1 [INDOMETHACIN] | 56.5% | 98.33 pg/mL | 0.227 mL | 65.4% | 52.4% | 0.09 mL | 0.158 mL | 67.8% | 0.18 mL |  |  |
| Cn1c([S-])n[n+]2c(N)c(C#N)c(-c3ccc(N4CCOCC4)cc3)c(C#N)c12 | 1.9% |  | 0.385 mL | 41.7% | 17.2% | 0.203 mL | 0.275 mL | 45.4% | 0.303 mL | 67% |  |
| C=CCn1c([S-])n[n+]2c(N)c(C#N)c(-c3ccc(N4CCOCC4)cc3)c(C#N)c12 | 9.2% |  | 0.278 mL | 25.6% | 19.3% | 0.188 mL | 0.268 mL | 60.6% | 0.387 mL | 89.4% |  |
| C=CCn1c([S-])n[n+]2c(N)c(C#N)c(-c3ccc(N4CCCCC4)cc3)c(C#N)c12 | 22.7% |  | 0.222 mL | 35% | 7.5% | 0.16 mL | 0.307 mL | 68.5% | 0.338 mL | 101% | 94.5 pg/mL |
| N#Cc1c(-c2ccc(N3CCCCC3)cc2)c(C#N)c2n(Cc3ccccc3)c([S-])n[n+]2c1N | 7.2% |  | 0.23 mL | 39.8% | 2.1% | 0.192 mL | 0.325 mL | 67.4% | 0.313 mL | 99.4% | 102.33 pg/mL |
| CN1CCN(c2ccc(-c3c(C#N)c(N)[n+]4nc([S-])n(C)c4c3C#N)cc2)CC1 | 16.9% |  | 0.447 mL | 38.1% | 13.6% | 0.172 mL | 0.287 mL | 36.6% | 0.322 mL | 54% |  |
| N#Cc1c(-c2ccc(N3CCOCC3)cc2)c(C#N)c2n(Cc3ccccc3)c([S-])n[n+]2c1N | 0% |  | 0.428 mL | 6.7% | 1.2% | 0.207 mL | 0.328 mL | 39.3% | 0.485 mL | 58% |  |
| Cn1c([S-])n[n+]2c(N)c(C#N)c(-c3ccccc3OCCCOc3ccccc3-c3c(C#N)c(N)[n+]4nc([S-])n(C)c4c3C#N)c(C#N)c12 | 8.2% |  | 0.175 mL | 41% | 22.6% | 0.19 mL | 0.257 mL | 75.2% | 0.307 mL | 110.9% | 92.17 pg/mL |
| CCn1c([S-])n[n+]2c(N)c(C#N)c(-c3ccc(N4CCCCC4)cc3)c(C#N)c12 | 31.4% |  | 0.272 mL | 55.8% | 66.9% | 0.142 mL | 0.11 mL | 61.4% | 0.23 mL | 90.6% |  |
| Cn1c([S-])n[n+]2c(N)c(C#N)c(-c3ccc(N4CCCCC4)cc3)c(C#N)c12 | 2.4% |  | 0.345 mL | 32.1% | 10.2% | 0.202 mL | 0.298 mL | 51.1% | 0.353 mL | 75.4% |  |
| CCn1c([S-])n[n+]2c(N)c(C#N)c(-c3ccc(N4CCOCC4)cc3)c(C#N)c12 | 43% |  | 0.317 mL | 38.1% | 30.1% | 0.118 mL | 0.232 mL | 55% | 0.322 mL | 81.1% |  |
| CCn1c([S-])n[n+]2c(N)c(C#N)c(-c3ccccc3OCCOc3ccccc3-c3c(C#N)c(N)[n+]4nc([S-])n(CC)c4c3C#N)c(C#N)c12 | 9.2% |  | 0.16 mL | 40% | 30.1% | 0.188 mL | 0.232 mL | 77.3% | 0.312 mL | 114% | 87.67 pg/mL |
| Cn1c([S-])n[n+]2c(N)c(C#N)c(-c3ccccc3OCCOc3ccccc3-c3c(C#N)c(N)[n+]4nc([S-])n(C)c4c3C#N)c(C#N)c12 | 53.1% |  | 0.292 mL | 28.8% | 11.7% | 0.097 mL | 0.293 mL | 58.6% | 0.37 mL | 86.4% |  |
